Assay [1] addresses Small conductance calcium-activated potassium channel protein 3 (Rattus norvegicus) (UniProt P70605). Description: Inhibition of KCa2.3 in Sprague-Dawley rat superior cervical ganglion neurons assessed as inhibition of afterhyperpolarization by electrophysiological assay relative to dequalinium. In short, it runs like this:
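AHP recorded from rat sympathetic ganglion neurons. The equi-effective molar ratio is the concentration giving 50% AHP inhibition relative to that of dequalinium, used as the comparator instead of UCL 1848.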

For assay [2] the target is unchanged. Kind of assay: Inhibition of KCa2.3 in Sprague-Dawley rat superior cervical ganglion neurons assessed as inhibition of afterhyperpolarization by electrophysiological assay relative to UCL1848. In short, it runs like this: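 AHP recorded from rat sympathetic ganglion neurons. The equi-effective molar ratio is the test-compound concentration giving 50% AHP inhibition divided by the UCL 1848 concentration giving 50% inhibition, both measured in the same experiment. Each compound was tested on 3–5 neurons.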

Assay [3] has as its target Small conductance calcium-activated potassium channel protein 3 (Rattus norvegicus, UniProt P70605). Description: Inhibition of KCa2.3 in Sprague-Dawley rat superior cervical ganglion neurons assessed as inhibition of afterhyperpolarization by electrophysiological assay. The essentials: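 Afterhyperpolarization (AHP) recorded from rat sympathetic ganglion neurons. The reported value is the concentration giving a 50% reduction in AHP amplitude.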

Broadly, the IC50 is the concentration needed to halve the response being measured.

Chain of Small conductance calcium-activated potassium channel protein 3 (Rattus norvegicus) (P70605 whole entry): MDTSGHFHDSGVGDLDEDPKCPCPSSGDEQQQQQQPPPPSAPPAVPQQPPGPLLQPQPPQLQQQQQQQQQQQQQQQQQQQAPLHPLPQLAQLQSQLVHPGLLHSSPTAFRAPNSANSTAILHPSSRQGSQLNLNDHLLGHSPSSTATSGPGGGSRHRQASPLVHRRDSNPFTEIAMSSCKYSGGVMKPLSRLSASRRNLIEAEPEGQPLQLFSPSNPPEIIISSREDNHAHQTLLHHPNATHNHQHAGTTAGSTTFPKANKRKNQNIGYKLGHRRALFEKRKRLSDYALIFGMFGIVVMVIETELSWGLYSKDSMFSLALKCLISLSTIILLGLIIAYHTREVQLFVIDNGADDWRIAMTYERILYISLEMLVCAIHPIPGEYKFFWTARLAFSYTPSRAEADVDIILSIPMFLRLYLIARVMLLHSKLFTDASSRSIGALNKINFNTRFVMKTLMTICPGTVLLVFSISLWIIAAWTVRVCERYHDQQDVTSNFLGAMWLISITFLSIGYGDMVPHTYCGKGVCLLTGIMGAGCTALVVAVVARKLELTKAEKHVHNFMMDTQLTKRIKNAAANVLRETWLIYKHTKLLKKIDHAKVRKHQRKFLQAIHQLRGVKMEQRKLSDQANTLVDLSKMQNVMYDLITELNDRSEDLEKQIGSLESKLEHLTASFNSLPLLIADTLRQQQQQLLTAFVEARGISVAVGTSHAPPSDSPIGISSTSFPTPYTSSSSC
Chain of Small conductance calcium-activated potassium channel protein 3 (P70605 whole entry): as above

As for `CN1CCCCCN(C)c2cc[n+](c3ccccc23)CCCCC[n+]2ccc1c1ccccc12`, the EMR in assay [1] came to 0.14; in assay [2] it was 47. In assay [3], the IC50 was found to be 124 nM.

The values are drawn from ChEMBL document CHEMBL2390924, “Further studies on bis-charged tetraazacyclophanes as potent inhibitors of small conductance Ca(2+)-activated K+ channels” (Eur J Med Chem, 2013).
